According to BindingDB's records for doi:10.1021/jm940845j (University of California, 1996):

Each compound was assayed against Tumor necrosis factor (Homo sapiens, UniProt P01375) (assay: TNF-alpha production in PBMC by ELISA method).
How it was run: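 Human PBMC were isolated from heparinized blood by ficoll-histopaque and plated at […] cells/mL in RPMI 1640 with 20% autologous plasma and glutamine. Compound at 2X concentration was added in equal volume, 60 min preincubation, then LPS 10 ug/mL final. Supernatant was taken at 18 h for sandwich ELISA (mouse capture, rabbit detection, poly-HRP). IC50 is the concentration inhibiting TNFa production by 50% of control.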

Chain of Tumor necrosis factor (P01375 whole entry): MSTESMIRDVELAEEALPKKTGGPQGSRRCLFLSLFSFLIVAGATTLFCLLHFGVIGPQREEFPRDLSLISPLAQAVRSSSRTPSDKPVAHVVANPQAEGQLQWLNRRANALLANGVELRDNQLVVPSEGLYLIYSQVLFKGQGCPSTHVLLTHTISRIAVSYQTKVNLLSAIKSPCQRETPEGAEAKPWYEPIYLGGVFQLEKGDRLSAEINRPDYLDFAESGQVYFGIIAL

| Compound | IC50 [µM] |
| --- | --- |
| COc1ccc([C@@H]2CNC(=O)C2)cc1OC1CCCC1 (racemic) [Adeo] | 12 |
| CC(=O)CCCCn1c(=O)c2c(ncn2C)n(C)c1=O [1-(5-Oxohexyl)theobromine (pentoxifylline)] | 85 |
| CCOC(=O)CCn1c(=O)c2c(ncn2C)n(C)c1=O [3-(3,7-Dimethyl-2,6-dioxo-2,3,6,7-tetrahydro-purin-1-yl)-propionic acid ethyl ester] | 10 |
| CCOC(=O)CCCn1c(=O)c2nccnc2n(Cc2ccccc2)c1=O [4-(1-Benzyl-2,4-dioxo-1,4-dihydro-2H-pteridin-3-yl)-butyric acid ethyl ester] | 175 |
| CCCCn1c(=O)n(CCCC(=O)OCC)c(=O)c2nccnc21 [4-(1-Butyl-2,4-dioxo-1,4-dihydro-2H-pteridin-3-yl)-butyric acid ethyl ester] | 15 |
| CCOC(=O)CCCn1c(=O)c2nccnc2n(CC(C)C)c1=O [4-(1-Isobutyl-2,4-dioxo-1,4-dihydro-2H-pteridin-3-yl)-butyric acid ethyl ester] | 20 |
| CCOC(=O)CCCn1c(=O)c2nccnc2n(C)c1=O [4-(1-Methyl-2,4-dioxo-1,4-dihydro-2H-pteridin-3-yl)-butyric acid ethyl ester] | 12 |
| Cn1c(=O)n(CCCC(=O)O)c(=O)c2nccnc21 [4-(1-Methyl-2,4-dioxo-1,4-dihydro-2H-pteridin-3-yl)-butyric acid] | > 200 |
| CCOC(=O)CCCn1c(=O)c2ccccc2n(C)c1=O [4-(1-Methyl-2,4-dioxo-1,4-dihydro-2H-quinazolin-3-yl)-butyric acid ethyl ester] | 55 |
| Cn1c(=O)n(CCCC(=O)O)c(=O)c2ccccc21 [4-(1-Methyl-2,4-dioxo-1,4-dihydro-2H-quinazolin-3-yl)-butyric acid] | > 200 |
| CCOC(=O)CCCn1c(=O)c2nc(-c3ccccc3)cnc2n(C)c1=O [4-(1-Methyl-2,4-dioxo-6-phenyl-1,4-dihydro-2H-pteridin-3-yl)-butyric acid ethyl ester] | > 200 |
| CCCCCn1c(=O)n(CCCC(=O)OCC)c(=O)c2nccnc21 [4-(2,4-Dioxo-1-pentyl-1,4-dihydro-2H-pteridin-3-yl)-butyric acid ethyl ester] | 16 |
| CCCn1c(=O)n(CCCC(=O)OCC)c(=O)c2nccnc21 [4-(2,4-Dioxo-1-propyl-1,4-dihydro-2H-pteridin-3-yl)-butyric acid ethyl ester] | 5 |
| CCCn1c(=O)n(CCCC(=O)O)c(=O)c2nccnc21 [4-(2,4-Dioxo-1-propyl-1,4-dihydro-2H-pteridin-3-yl)-butyric acid] | > 200 |
| CCOC(=O)CCCn1c(=O)c2c(ncn2C)n(C)c1=O [4-(3,7-Dimethyl-2,6-dioxo-2,3,6,7-tetrahydro-purin-1-yl)-butyric acid ethyl ester] | 6 |
| Cn1cnc2c1c(=O)n(CCCC(=O)O)c(=O)n2C [4-(3,7-Dimethyl-2,6-dioxo-2,3,6,7-tetrahydro-purin-1-yl)-butyric acid] | > 200 |
| COC(=O)c1ccc(Cn2c(=O)c3c(ncn3C)n(C)c2=O)cc1 [4-(3,7-Dimethyl-2,6-dioxo-2,3,6,7-tetrahydro-purin-1-ylmethyl)-benzoic acid methyl ester] | > 200 |

| Compound | IC50 [µM] |
| --- | --- |
| CCCCOc1cc(C[C@@H]2CNC(=O)N2)ccc1OC [4-(3-Butoxy-4-methoxy-benzyl)-imidazolidin-2-one] | 50 |
| CCOC(=O)CCCn1c(=O)c2nsnc2n(C)c1=O [4-(4-Methyl-5,7-dioxo-4,5-dihydro-7H-[1,2,5]thiadiazolo[3,4-d]pyrimidin-6-yl)-butyric acid ethyl ester] | 25 |
| Cn1c(=O)n(CCCC(=O)O)c(=O)c2nsnc21 [4-(4-Methyl-5,7-dioxo-4,5-dihydro-7H-[1,2,5]thiadiazolo[3,4-d]pyrimidin-6-yl)-butyric acid] | > 200 |
| CCCn1c(=O)n(CCCC(=O)OCC)c(=O)c2nsnc21 [4-(5,7-Dioxo-4-propyl-4,5-dihydro-7H-[1,2,5]thiadiazolo[3,4-d]pyrimidin-6-yl)-butyric acid ethyl ester] | 18 |
| CCOC(=O)CCCn1c(=O)c2nc(CC)c(CC)nc2n(C)c1=O [4-(6,7-Diethyl-1-methyl-2,4-dioxo-1,4-dihydro-2H-pteridin-3-yl)-butyric acid ethyl ester] | 130 |
| CCCn1c(=O)n(CCCC(=O)OCC)c(=O)c2c1ncn2C [4-(7-Methyl-2,6-dioxo-3-propyl-2,3,6,7-tetrahydro-purin-1-yl)-butyric acid ethyl ester] | 5 |
| CCOC(=O)CCCn1c(=O)c2c(nc(Br)n2C)n(C)c1=O [4-(8-Bromo-3,7-dimethyl-2,6-dioxo-2,3,6,7-tetrahydro-purin-1-yl)-butyric acid ethyl ester] | 60 |
| COC(=O)c1ccc(Cn2c(=O)c3c(nc(Br)n3C)n(C)c2=O)cc1 [4-(8-Bromo-3,7-dimethyl-2,6-dioxo-2,3,6,7-tetrahydro-purin-1-ylmethyl)-benzoic acid methyl ester] | > 200 |
| CCOC(=O)CCCn1c(=O)c2c([nH]c(=S)n2C)n(C)c1=O [4-(8-Mercapto-3,7-dimethyl-2,6-dioxo-2,3,6,7-tetrahydro-purin-1-yl)-butyric acid ethyl ester] | 100 |
| CCOC(=O)c1ccc(Cn2c(=O)c3c([nH]c(=S)n3C)n(C)c2=O)cc1 [4-(8-Mercapto-3,7-dimethyl-2,6-dioxo-2,3,6,7-tetrahydro-purin-1-ylmethyl)-benzoic acid ethyl ester] | > 200 |
| CCOC(=O)CCCn1c(=O)c2nccnc2n(C2CCOC2)c1=O (stereo not drawn) [4-[2,4-Dioxo-1-(tetrahydro-furan-3-yl)-1,4-dihydro-2H-pteridin-3-yl]-butyric acid ethyl ester] | 19 |
| CCOC(=O)CCCCn1c(=O)c2c(ncn2C)n(C)c1=O [5-(3,7-Dimethyl-2,6-dioxo-2,3,6,7-tetrahydro-purin-1-yl)-pentanoic acid ethyl ester] | 11 |
| CCCCCCCn1c(=O)c2nsnc2n(C)c1=O [6-Heptyl-4-methyl-4H-[1,2,5]thiadiazolo[3,4-d]pyrimidine-5,7-dione] | 75 |
| Cn1c(=O)[nH]c(=O)c2[nH]c(=S)[nH]c21 [8-Mercapto-3-methyl-3,7-dihydro-purine-2,6-dione] | > 200 |
| CCOC(=O)Cn1c(=O)c2c(ncn2C)n(C)c1=O [(3,7-Dimethyl-2,6-dioxo-2,3,6,7-tetrahydro-purin-1-yl)-acetic acid ethyl ester] | 200 |
| COC(=O)/C=C\Cn1c(=O)c2nccnc2n(C)c1=O [(Z)-4-(1-Methyl-2,4-dioxo-1,4-dihydro-2H-pteridin-3-yl)-but-2-enoic acid methyl ester] | 25 |
